Entries after “also recorded” stand apart in the source; their conditions may differ.
Columns and labels:
TUCH [1] = assay: TUCH binding assay in mouse cholangiocytes; format: cell-based, rotavirus, simian strain; mouse cholangiocytes; conditions: mouse cholangiocytes pretreated with 1 mM peptide; Fig. 2A, 3B
Procedure, shortened: (§1)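 Confluent mouse or H69 cholangiocytes were pretreated with peptide (1 mM, or varying concentrations). Cells, medium and virus were chilled to 4°C, then inoculated and held 1 h at 4°C. Cells were washed twice and freeze/thawed twice. Bound virus (cell fraction) and unbound virus (washes plus inoculum) were titred by focus forming assay, and attached virus was expressed as % of inoculum. DGEA and GHRP peptides served as controls. Data are mean ± standard error, ANOVA.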

Ro1845 [2] = assay: Ro1845 binding assay in mouse cholangiocytes; format: cell-based, rotavirus, human strain; mouse cholangiocytes; conditions: mouse cholangiocytes pretreated with 1 mM peptide; Fig. 2A, 3B
Procedure, shortened: as §1

Ro1845 [3] = assay: Ro1845 viral yield in mouse cholangiocytes; format: cell-based, rotavirus, human strain; mouse cholangiocytes; conditions: mouse cholangiocytes pretreated with 1 mM peptide; Fig. 2B, 3C
Procedure, shortened: (§2)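 Mouse or H69 cholangiocytes were pretreated with peptide in DMEM (1 mM, or varying concentrations) and infected at 4°C, then incubated 18 h at 37°C. Infectious yield was measured by focus forming assay: serial dilutions at 37°C for 14-16 h, acetone fixation, guinea pig anti-rotavirus IgG (1:1000), then FITC anti-guinea pig IgG (1:500), with foci counted by UV microscopy. DGEA and GHRP served as controls.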

RRV [4] = assay: RRV binding; format: cell-based; conditions: for effect on RRV-cholangiocyte binding: peptides at varying concentrations, 4°C
Procedure, shortened: as §1

TUCH [5] = assay: TUCH viral yield in mouse cholangiocytes; format: cell-based, rotavirus, simian strain; mouse cholangiocytes; conditions: mouse cholangiocytes pretreated with 1 mM peptide; Fig. 2B, 3C
Procedure, shortened: as §2

RRV [6] = assay: RRV replication; format: cell-based; conditions: for inhibition of RRV replication: mouse cholangiocytes pretreated with 1 mM peptide, Fig. 8D; for effect on RRV replication: mouse cholangiocytes pretreated with peptide, concentration not given, Fig. 4B
Procedure, shortened: as §2

rotavirus = conditions: due to decreased viral entry; cited from earlier work
RRV [7] = assay: Murine model of biliary atresia; format: in vivo, BALB/c mice; conditions: bile ducts harvested 12 days after infection with RRV and peptide treatment; Fig. 5C
RRV [8] = conditions: negative control peptide; cited from earlier work
RRV [9] = assay: RRV binding in siRNA-transfected mouse cholangiocytes; format: cell-based, rhesus rotavirus; mouse cholangiocytes; conditions: 1 mM peptide, Fig. 8A
GRV [10] = assay: GRV binding assay in H69 cells; format: cell-based, rotavirus, goat strain; human cholangiocytes (H69); conditions: Fig. 6C
Procedure, shortened: as §1

Ro1845 [11] = assay: Ro1845 binding assay in H69 cells; format: cell-based, rotavirus, human strain; human cholangiocytes (H69); conditions: Fig. 6C
Procedure, shortened: as §1

GRV [12] = assay: GRV binding assay in mouse cholangiocytes; format: cell-based, rotavirus, goat strain; mouse cholangiocytes; conditions: mouse cholangiocytes pretreated with 1 mM peptide; Fig. 2A
Procedure, shortened: as §1

RRV [13] = assay: RRV binding assay in human cholangiocytes; format: cell-based, rhesus rotavirus; human cholangiocytes (H69)
Procedure, shortened: as §1

GRV [14] = assay: GRV viral yield in mouse cholangiocytes; format: cell-based, rotavirus, goat strain; mouse cholangiocytes; conditions: mouse cholangiocytes pretreated with 1 mM peptide; Fig. 2B
Procedure, shortened: as §2

TUCH [15] = assay: TUCH viral yield in H69 cells; format: cell-based, rotavirus, simian strain; human cholangiocytes (H69); conditions: Fig. 6D
Procedure, shortened: as §2

TUCH [16] = assay: TUCH binding assay in H69 cells; format: cell-based, rotavirus, simian strain; human cholangiocytes (H69); conditions: Fig. 6C
Procedure, shortened: as §1

GRV [17] = assay: GRV viral yield in H69 cells; format: cell-based, rotavirus, goat strain; human cholangiocytes (H69); conditions: Fig. 6D
Procedure, shortened: as §2

RRV [18] = assay: RRV replication in human cholangiocytes; format: cell-based, rhesus rotavirus; human cholangiocytes (H69)
Procedure, shortened: as §2

Ro1845 [19] = assay: Ro1845 viral yield in H69 cells; format: cell-based, rotavirus, human strain; human cholangiocytes (H69); conditions: Fig. 6D
Procedure, shortened: as §2

[20] = mouse cholangiocytes pretreated with 1 mM peptide, versus serum-free media, Fig. 3B, 4C, 8C
[21] = mouse cholangiocytes pretreated with peptide, concentration not given, Fig. 4A

Substance: VRTRISGLY
- effect on TUCH binding (TUCH [1]): no effect
- effect on Ro1845 binding (Ro1845 [2]): no effect
- effect on Ro1845 replication / viral yield (Ro1845 [3]): no effect
- effect on RRV binding (RRV [4]; [20]): no effect
- effect on TUCH replication / viral yield (TUCH [5]): no effect

Substance: KTKIDRSTQISPNTLPD [reference compound]
- inhibition of RRV replication (RRV [6]): 54.50%
- effect on RRV binding (RRV [4]; [20]): no effect
- viral replication in MA104 cells treated with peptide (rotavirus): reduced viral replication

Substance: VVRLY
- effect on RRV binding (RRV [4]; [20]): unable to exhibit such inhibition

Substance: FSGIKSTIDAAKSMATNVMKKFKK [reference compound]
- inhibition of RRV replication (RRV [6]): 42.43%
- effect on RRV binding (RRV [4]; [20]): no effect
- viral replication in MA104 cells treated with peptide (rotavirus): reduced viral replication

Substance: ISRLY
- effect on RRV binding (RRV [4]; [20]): maintained the ability to inhibit

Substance: SSASAW
- histology of extrahepatic bile ducts (hematoxylin and eosin) (RRV [7]): complete obstruction of their bile ducts
- effect on RRV-cholangiocyte binding (RRV [4]; mouse cholangiocytes, Fig. 1B): did not interfere

Substance: VSRAY
- effect on RRV binding (RRV [4]; [20]): unable to exhibit such inhibition

Substance: VSRLY
- effect on RRV binding (RRV [4]; [20]): maintained the ability to inhibit

Substance: PTAAGV
- effect on RRV-cholangiocyte binding (RRV [4]; mouse cholangiocytes, Fig. 1B): did not interfere

Substance: VSGLY
- effect on RRV binding (RRV [4]; [20]): unable to exhibit such inhibition

Substance: GHRP
- ability to inhibit RRV binding (RRV [8]): no ability to inhibit RRV binding

Substance: DGEA [reference compound]
- effect on TUCH binding (TUCH [1]): significantly inhibited
- effect on Ro1845 binding (Ro1845 [2]): significantly inhibited
- peptide blocking of RRV binding in negative control siRNA cholangiocytes (RRV [9]): remained sensitive to DGEA blocking
- effect on Ro1845 replication / viral yield (Ro1845 [3]): significantly inhibited
- effect on RRV binding (RRV [4]; [20]): significantly inhibited
- RRV binding, percent of control (positive control) (RRV [4]; mouse cholangiocytes, concentration not given, Fig. 1B): 61.40%
- effect on TUCH replication / viral yield (TUCH [5]): significantly inhibited

Substance: VSRLA
- effect on RRV binding (RRV [4]; [20]): maintained the ability to inhibit

Substance: TRTRVSRLY
- effect on GRV binding to H69 cells (GRV [10]): able to block
- effect on Ro1845 binding to H69 cells (Ro1845 [11]): no effects
- inhibition of GRV binding compared with control (GRV [12]): 41.27%
- inhibition of RRV replication (RRV [6]): 44.53%
- effect on RRV replication (RRV [6]): significantly inhibiting
- effect on TUCH binding (TUCH [1]): no effect
- effect on Ro1845 binding (Ro1845 [2]): no effect
- RRV binding to human cholangiocytes, of control (RRV [13]; H69 cells, 1 mM peptide, Fig. 6A): 65.9%
- effect on RRV binding to H69 cells (RRV [13]; strain comparison, Fig. 6C): able to block
- reduction of GRV viral yield, of control (GRV [14]): 35.51%
- effect on TUCH viral yield in H69 cells (TUCH [15]): no decrease in yield
- effect on TUCH binding to H69 cells (TUCH [16]): no effects
- histology of extrahepatic bile ducts (hematoxylin and eosin) (RRV [7]): mild inflammation with a patent lumen
- effect on GRV viral yield in H69 cells (GRV [17]): reduced viral yields
- RRV replication within human cholangiocytes, of control (RRV [18]; H69 cells, 1 mM peptide, Fig. 6B): 57.9%
- effect on RRV viral yield in H69 cells (RRV [18]; strain comparison, Fig. 6D): reduced viral yields
- effect on Ro1845 replication / viral yield (Ro1845 [3]): no reduction in viral yield; also recorded: no effect
- effect on RRV binding (RRV [4]; [20]): significantly reduced
- inhibition of RRV binding compared with control (RRV [4]; mouse cholangiocytes pretreated with 1 mM peptide, Fig. 2A): 45.13%
- effect on RRV binding (RRV [4]; [21]): significantly inhibiting
- effect on TUCH replication / viral yield (TUCH [5]): no reduction in viral yield; also recorded: no effect
- effect on Ro1845 viral yield in H69 cells (Ro1845 [19]): no decrease in yield

Substance: MRTRVSRLY
- effect on RRV replication (RRV [6]): significantly inhibiting
- effect on RRV binding (RRV [4]; [21]): significantly inhibiting

Substance: MRTRVSGLY
- effect on TUCH binding (TUCH [1]): no effect
- effect on Ro1845 binding (Ro1845 [2]): no effect
- effect on Ro1845 replication / viral yield (Ro1845 [3]): no effect
- effect on RRV binding (RRV [4]; [20]): no effect
- effect on TUCH replication / viral yield (TUCH [5]): no effect

Reference: publication PMC5360466 (Hepatology (Baltimore, Md.), 2017)
